Shown is part of a subset that was picked to be rich in hits.
GSH bead fluor = GSH bead compound fluorescence profile; GSH beads flow cytometry, compound fluorescence 488/530 nm; active compounds read high; fluorescence (KMESF) at 10 µM; 190,000 tested, 0.25% active; AID 1776; in the data active = fluorescence above about 89;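 also: glutathione beads carrying GST-tagged Bcl family fusion proteins plus one bare bead set; values are compound well signal with DMSO vehicle wells as background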
ABCB1 block = human ABCB1 inhibition, ABCG2 as counter-screen; CCRF-Adr cells, JC-1 efflux, flow cytometry; inhibition, % at 6.6 µM; 190,000 tested, 0.067% active; P08183; AID 1326; in the data active = inhibition above about 40%;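 also: 0% = vehicle and 100% = reference inhibitor; higher value means more JC-1 retained so stronger ABCB1 efflux block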
PKD1 kinase inh = PKD1 (human) kinase inhibition; PKD1 kinase fluorescence polarization assay; 200,000 tested, 0.056% active; inhibition, % (no concentration beside the values); Q15139; AID 797
ABCG2 inh = blocks JC-1 efflux by human ABCG2 transporter | 190,000 tested, 0.1% active | inhibition, % at 6.6 µM | AID 1325 | Q9UNQ0 | IgMXP3 cells, flow cytometry;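 active = inhibition above 80%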;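 also: 0% = DMSO and 100% = nicardipine control wells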
Target sequence (Q9UNQ0 whole entry, looked up): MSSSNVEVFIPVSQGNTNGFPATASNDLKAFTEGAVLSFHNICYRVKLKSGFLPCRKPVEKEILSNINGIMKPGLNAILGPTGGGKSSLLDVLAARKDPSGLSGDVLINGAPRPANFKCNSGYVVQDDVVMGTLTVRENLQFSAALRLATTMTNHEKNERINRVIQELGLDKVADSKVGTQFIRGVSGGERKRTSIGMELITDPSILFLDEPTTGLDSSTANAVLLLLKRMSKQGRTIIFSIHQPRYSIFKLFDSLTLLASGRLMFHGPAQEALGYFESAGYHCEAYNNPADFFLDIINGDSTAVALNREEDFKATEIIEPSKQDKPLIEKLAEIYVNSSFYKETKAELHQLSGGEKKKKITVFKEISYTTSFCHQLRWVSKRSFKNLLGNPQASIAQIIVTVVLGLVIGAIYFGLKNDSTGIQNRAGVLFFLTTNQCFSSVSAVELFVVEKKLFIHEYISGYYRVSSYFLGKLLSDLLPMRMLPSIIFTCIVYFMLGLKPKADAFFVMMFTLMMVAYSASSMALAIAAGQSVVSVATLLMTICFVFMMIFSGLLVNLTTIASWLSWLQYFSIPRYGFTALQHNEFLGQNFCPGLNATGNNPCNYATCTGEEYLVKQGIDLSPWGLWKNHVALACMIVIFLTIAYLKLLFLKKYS
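Test system: IgMXP3 (ABCG2) plus far-red-tagged CCRF-Adr (ABCB1) cells. Reagent: JC-1 dye as substrate. Timing: 10 min exposure at 25 °C with rotation, no wash. Measured by: flow cytometric JC-1 green MFI at 530 nm. Read-out: percent efflux inhibition, scaled nicardipine 100% to DMSO 0%. Control set: nicardipine and DMSO wells.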
L major viab = Leishmania major promastigote growth inhibition; Leishmania major promastigotes, resazurin fluorescence viability; inhibition, % at 10 µM; 200,000 tested, 9% active; AID 1063;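 also: promastigotes grown with compound for 44 hours at 28 °C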
Avidin fluor = avidin bead compound fluorescence profile. Avidin beads, compound fluorescence 488/530 nm, flow cytometry; active compounds read high. fluorescence (KMESF) at 10 µM. 220,000 tested, 0.38% active. AID 1775; in the data active = fluorescence above about 47
* marks the source's active call; other numbers are inactive results; . = no result given. Rule as the data show it, unless noted: active = inhibition above about 50%; inactive = the rest.

SMILES | GSH bead fluor | ABCB1 block | PKD1 kinase inh | ABCG2 inh | L major viab | Avidin fluor
Nc1nc2ccccc2n1CCOc1ccccc1Cl | 13 | 1 | -3 | 7 | 100* | 10
CCN(CC)S(=O)(=O)c1ccc(N2CCOCC2)c(NC(=O)Cc2cccc3ccccc23)c1 | 4 | 8 | -14 | 38 | 95* | 11
COc1cc(OC)c(NS(=O)(=O)c2cc(C(=O)OC(C)C(=O)NC3CC3)c(Cl)cc2Cl)cc1Cl (centres undefined) | 13 | 0 | 3 | 2 | 78* | 17
N=c1c2c(-c3ccccc3)c(-c3ccccc3)n(Cc3ccco3)c2ncn1CCCO | . | . | . | . | . | 6
Cc1ccc2nc(CSc3nnc4ccccn34)cc(=O)n2c1 | 28 | 0 | -9 | 0 | -5 | 24
CCCc1nnc(NC(=O)C(CC)OC(=O)c2cc(C)nc3ccccc23)s1 (centres undefined) | 21 | 1 | 7 | 1 | -6 | 32
CCn1ccnc1CNCc1ccc(OCC(O)CN(C)Cc2ccccc2)cc1 (centres undefined) | 10 | 2 | 2 | 2 | 32 | 2
O=c1c(N=Nc2ccc(O)cc2)c(-c2ccccc2)[nH]n1-c1ccc([N+](=O)[O-])cc1 | 24 | 0 | -4 | 0 | 0 | 6
c1ccc(CCN(Cc2ccccc2)C2CCN(C3CCCC3)CC2)cc1 | 14 | 0 | -2 | 1 | 92* | 7
Cc1ccc(S(=O)(=O)Oc2ccc(C3C4=C(CCCC4=O)N(CCC(=O)O)C4=C3C(=O)CCC4)cc2Cl)cc1 | 5 | -1 | 13 | -3 | -9 | 2
CC(OCC(O)CN(C)CCOc1ccccc1)c1ccc(Cl)cc1 (centres undefined) | 28 | 1 | -8 | 2 | 99* | 10
CCOC(=O)C1=C(C)NC(SCC(N)=O)=C(C#N)C1c1cccs1 (centres undefined) | 30 | 2 | -5 | 10 | 2 | 10
Cc1cccc(C)c1NC(=S)NC(C)CCc1ccccc1 (centres undefined) | 15 | 1 | 0 | 6 | 61* | 6
CCn1c(=O)cc(SCC(=O)N2CCN(c3ccccc3F)CC2)c2ccccc21 | 17 | 1 | -9 | 2 | 53* | 11
CC1(C)CC(NC(=O)c2sc3cc(Cl)ccc3c2Cl)CC(C)(C)N1 | 14 | 1 | -4 | 0 | 101* | 10
Cc1[nH]c2ccccc2c1C(=O)/C=C\c1ccccc1Cl | 18 | 0 | -8 | 1 | 20 | 13
Cc1ccccc1OCc1nc2ccccc2c(=O)n1/N=C/c1c[nH]c2ccccc12 | 13 | 0 | 6 | 0 | 2 | 8
O=C1CSC(c2cccc([N+](=O)[O-])c2)N1c1ccccc1F (centres undefined) | 17 | 1 | -5 | 4 | 6 | 23
COC(=O)c1ccc(CNC(=O)COC(=O)C23CC4CC(CC(C4)C2)C3)cc1 | 10 | 1 | 5 | 10 | -8 | 10
CCN(CC)CCNc1ncnc2c1sc1nc(N3CCOCC3)c3c(c12)CC(C)(C)SC3 | 12 | 3 | -5 | 8 | 100* | 36
CCOc1ccccc1C(=O)Nc1ccccc1O | 20 | 1 | 8 | 13 | 71* | 16
CCCCNCCOCCOc1ccc(F)cc1 | 11 | 0 | 1 | 1 | 92* | 25
Nc1nccc(/C=C/c2ccc(Cl)cc2)n1 | . | . | . | . | . | 7
O=S(=O)(CCc1ccncc1)C1Cc2cccc3cccc1c23 (centres undefined) | . | . | . | . | . | 10
Cc1cccc(OCCC(=O)OCC(=O)N2CCc3ccccc32)c1 | 21 | 0 | -4 | 2 | -6 | 54*
SMILES | GSH bead fluor | ABCB1 block | PKD1 kinase inh | ABCG2 inh | L major viab | Avidin fluor
O=S(=O)(c1cccs1)N1CCN(CC(O)COC2CCCc3ccccc32)CC1 (centres undefined) | 30 | 1 | 3 | 2 | 15 | 16
Cc1ccc(C2CC(=O)NC(SCc3ccccc3)=C2C#N)cc1 (centres undefined) | 15 | 1 | -11 | 5 | 61* | 7
Cc1oc(-c2cccs2)nc1CN1CCC(CO)(CCOc2ccccc2)CC1 | 53 | 1 | 4 | 2 | 73* | 15
CC(=O)Nc1ccc(NC(=O)C(C)OC(=O)C2CCN(S(=O)(=O)c3cccs3)CC2)cc1 (centres undefined) | . | . | . | . | . | 3
CS(=O)(=O)N(CC(=O)NCC1CCCO1)c1cccc([N+](=O)[O-])c1 (centres undefined) | 9 | 0 | -8 | 1 | 5 | 18
COc1ccc(CNC(=S)Nc2ccc3nc(N4CCOCC4)cc(C)c3c2)cc1 | 13 | 0 | -4 | 1 | 5 | .
